# Assay results reported in ChEMBL document CHEMBL4765273 (Eur J Med Chem, 2020).
# System: Influenza A virus
# Test: Antiviral activity against Influenza A virus (A/goose/Guangdong/SH7/2013(H5N1)) group-1 infected in chicken embryo fibroblast assessed as reduction in viral infection preincubated for 1 hrs followed by fibroblast infection and measured after 72 hrs by hemagglutination titre method
# Assay type: functional, organism-based
# Settings: not given
row,SMILES,IC50 [nM]
1,CCC(CC)O[C@@H]1C=C(C(=O)O)C[C@H](NCc2cccc(-c3cccs3)c2)[C@H]1NC(C)=O,970
2,CCC(CC)O[C@@H]1C=C(C(=O)O)C[C@H](NC/C=C/c2cccc(Cl)c2)[C@H]1NC(C)=O,2990
3,CCC(CC)O[C@@H]1C=C(C(=O)O)C[C@H](NC/C=C/c2ccc(Cl)cc2)[C@H]1NC(C)=O,960

# System: Influenza A virus
# Test: Antiviral activity against Influenza A virus (A/chicken/Hebei/LZF/ 2014(H5N2)) group-2 infected in chicken embryo fibroblast assessed as reduction in viral infection preincubated for 1 hrs followed by fibroblast infection and measured after 72 hrs by hemagglutination titre method
# Assay type: functional, organism-based
# Settings: not given
row,SMILES,IC50 [nM]
1,CCC(CC)O[C@@H]1C=C(C(=O)O)C[C@H](NCc2cccc(-c3cccs3)c2)[C@H]1NC(C)=O,220
2,CCC(CC)O[C@@H]1C=C(C(=O)O)C[C@H](NC/C=C/c2cccc(Cl)c2)[C@H]1NC(C)=O,290
3,CCC(CC)O[C@@H]1C=C(C(=O)O)C[C@H](NC/C=C/c2ccc(Cl)cc2)[C@H]1NC(C)=O,240

# System: Influenza A virus
# Test: Antiviral activity against Influenza A virus (A/Duck/Guangdong/674/2014 (H5N6)) group-2 infected in chicken embryo fibroblast assessed as reduction in viral infection preincubated for 1 hrs followed by fibroblast infection and measured after 72 hrs by hemagglutination titre method
# Assay type: functional, organism-based
# Settings: not given
row,SMILES,IC50 [nM]
1,CCC(CC)O[C@@H]1C=C(C(=O)O)C[C@H](NCc2cccc(-c3cccs3)c2)[C@H]1NC(C)=O,6710
2,CCC(CC)O[C@@H]1C=C(C(=O)O)C[C@H](NC/C=C/c2cccc(Cl)c2)[C@H]1NC(C)=O,5520
3,CCC(CC)O[C@@H]1C=C(C(=O)O)C[C@H](NC/C=C/c2ccc(Cl)cc2)[C@H]1NC(C)=O,3930

# System: Influenza A virus
# Test: Antiviral activity against Influenza A virus (A/goose/Jiangsu/1306/2014 (H5N8)) group-1 infected in chicken embryo fibroblast assessed as reduction in viral infection preincubated for 1 hrs followed by fibroblast infection and measured after 72 hrs by hemagglutination titre method
# Assay type: functional, organism-based
# Settings: not given
row,SMILES,IC50 [nM]
1,CCC(CC)O[C@@H]1C=C(C(=O)O)C[C@H](NCc2cccc(-c3cccs3)c2)[C@H]1NC(C)=O,89
2,CCC(CC)O[C@@H]1C=C(C(=O)O)C[C@H](NC/C=C/c2cccc(Cl)c2)[C@H]1NC(C)=O,130
3,CCC(CC)O[C@@H]1C=C(C(=O)O)C[C@H](NC/C=C/c2ccc(Cl)cc2)[C@H]1NC(C)=O,530

# System: not listed separately
# Test: Cytotoxicity against chicken embryo fibroblast assessed as reduction in cell viability after 48 hrs by CCK8 assay
# Parameters: species or system Gallus gallus
# Settings: chicken embryo fibroblasts
# In short: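 Chicken embryo fibroblasts (1×10^5 cells/mL) were cultured 24 h at 37°C, 5% CO2, washed with serum-free DMEM, then exposed to 2-fold serial compound dilutions in 1% FBS DMEM for 48 h. CCK-8 in 1% FBS DMEM was added for 90 min and absorbance read at 450 nm. CC50 was obtained by curve fitting. Blank and cell controls were included.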
row,SMILES,CC50 at 48 h [nM]
1,CCC(CC)O[C@@H]1C=C(C(=O)O)C[C@H](NCc2cccc(-c3cccs3)c2)[C@H]1NC(C)=O,> 200000
2,CCC(CC)O[C@@H]1C=C(C(=O)O)C[C@H](NC/C=C/c2cccc(Cl)c2)[C@H]1NC(C)=O,> 200000
3,CCC(CC)O[C@@H]1C=C(C(=O)O)C[C@H](NC/C=C/c2ccc(Cl)cc2)[C@H]1NC(C)=O,> 200000

# System: not listed separately
# Test: Inhibition of Influenza A virus (A/goose/Guangdong/SH7/2013(H5N1)) group-1 Neuraminidase N1 preincubated for 10 mins followed by MUNANA substrate addition and measured after 40 to 60 mins by fluorescence method
# Settings: not given
# In short: (§1)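 Virus-derived NA was preincubated 10 min at 37°C with compound in MES buffer. Fluorogenic substrate was added and the reaction run for 40–60 min at 37°C, then stopped with glycine/NaOH. Fluorescence was read at ex 365 / em 460 nm with substrate blanks subtracted. IC50 was taken from percent-inhibition dose-response curves and reported as mean ± SD of three experiments.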
row,SMILES,IC50 [nM]
1,CCC(CC)O[C@@H]1C=C(C(=O)O)C[C@H](NCc2cccc(-c3cccs3)c2)[C@H]1NC(C)=O,74.8
2,CCC(CC)O[C@@H]1C=C(C(=O)O)C[C@H](NC/C=C/c2cccc(Cl)c2)[C@H]1NC(C)=O,129
3,CCC(CC)O[C@@H]1C=C(C(=O)O)C[C@H](NC/C=C/c2ccc(Cl)cc2)[C@H]1NC(C)=O,22.4

# System: not listed separately
# Test: Inhibition of Influenza A virus (A/chicken/Hebei/LZF/ 2014(H5N2)) group-2 Neuraminidase N2 preincubated for 10 mins followed by MUNANA substrate addition and measured after 40 to 60 mins by fluorescence method
# Settings: not given
# In short: as §1
row,SMILES,IC50 [nM]
1,CCC(CC)O[C@@H]1C=C(C(=O)O)C[C@H](NCc2cccc(-c3cccs3)c2)[C@H]1NC(C)=O,12000
2,CCC(CC)O[C@@H]1C=C(C(=O)O)C[C@H](NC/C=C/c2cccc(Cl)c2)[C@H]1NC(C)=O,869
3,CCC(CC)O[C@@H]1C=C(C(=O)O)C[C@H](NC/C=C/c2ccc(Cl)cc2)[C@H]1NC(C)=O,255

# System: not listed separately
# Test: Inhibition of Influenza A virus (A/Duck/Guangdong/674/2014 (H5N6)) group-2 Neuraminidase N6 preincubated for 10 mins followed by MUNANA substrate addition and measured after 40 to 60 mins by fluorescence method
# Settings: not given
# In short: as §1
row,SMILES,IC50 [nM]
1,CCC(CC)O[C@@H]1C=C(C(=O)O)C[C@H](NCc2cccc(-c3cccs3)c2)[C@H]1NC(C)=O,16100
2,CCC(CC)O[C@@H]1C=C(C(=O)O)C[C@H](NC/C=C/c2cccc(Cl)c2)[C@H]1NC(C)=O,10700
3,CCC(CC)O[C@@H]1C=C(C(=O)O)C[C@H](NC/C=C/c2ccc(Cl)cc2)[C@H]1NC(C)=O,809

# System: not listed separately
# Test: Inhibition of Influenza A virus (A/goose/Jiangsu/1306/2014 (H5N8)) group-1 Neuraminidase N8 preincubated for 10 mins followed by MUNANA substrate addition and measured after 40 to 60 mins by fluorescence method
# Settings: not given
# In short: as §1
row,SMILES,IC50 [nM]
1,CCC(CC)O[C@@H]1C=C(C(=O)O)C[C@H](NCc2cccc(-c3cccs3)c2)[C@H]1NC(C)=O,55.2
2,CCC(CC)O[C@@H]1C=C(C(=O)O)C[C@H](NC/C=C/c2cccc(Cl)c2)[C@H]1NC(C)=O,309
3,CCC(CC)O[C@@H]1C=C(C(=O)O)C[C@H](NC/C=C/c2ccc(Cl)cc2)[C@H]1NC(C)=O,174
